Source: ChEMBL document CHEMBL3085761, “Synthesis, anticonvulsant and anti-inflammatory studies of new 1,4-dihydropyridin-4-yl-phenoxyacetohydrazones” (Eur J Med Chem, 2013)

What was measured:
Assay type in all cases: functional
[1] = system: Rattus norvegicus; test: Antiinflammatory activity in Wistar rat assessed as inhibition of carrageenan-induced paw edema at 20 mg/kg administered 30 mins prior to carrageenan-challenge measured after 2 hrs by plethysmographic analysis relative to control
Outline: (§1)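 Male or female Wistar rats (100–150 g), five per group, fasted overnight; 20 mg/kg given by stomach tube in 5 mL water. 30 min later 0.05 mL 1% carrageenan s.c. into left hind paw plantar side; paw volume by mercury plethysmography at 0, 30, 60, 120, 180 min; percent inhibition versus control, one-way ANOVA with Dunnett's test.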

[2] = system: Rattus norvegicus; test: Antiinflammatory activity in Wistar rat assessed as inhibition of carrageenan-induced paw edema at 20 mg/kg administered 30 mins prior to carrageenan-challenge measured after 3 hrs by plethysmographic analysis relative to control; outline: as §1
[3] = system: Rattus norvegicus; test: Antiinflammatory activity in Wistar rat assessed as inhibition of carrageenan-induced paw edema at 20 mg/kg administered 30 mins prior to carrageenan-challenge measured after 1 hr by plethysmographic analysis relative to control; outline: as §1
[4] = system: Rattus norvegicus; test: Antiinflammatory activity in Wistar rat assessed as inhibition of carrageenan-induced paw edema at 20 mg/kg administered 30 mins prior to carrageenan-challenge measured after 30 mins by plethysmographic analysis relative to control; outline: as §1
[5] = system: Mus musculus; test: Anticonvulsant activity in ip dosed mouse assessed as protection against maximal electroshock-induced epileptic seizures after 0.5 hrs; details: read-out: MED
Outline: (§2)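 Mice (20–40 g), groups of six to ten; i.p. doses 30, 100 and 300 mg/kg; tested at 0.5 and 4 h. Stimulus 50 mA, 60 Hz, 0.2 s via corneal electrodes primed with anaesthetic electrolyte; abolition of hindlimb tonic extension scored as protection. Value is the minimal dose protecting at least 50% of animals.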

[6] = system: Mus musculus; test: Anticonvulsant activity in ip dosed mouse assessed as protection against maximal electroshock-induced epileptic seizures after 4 hrs; details: read-out: MED; outline: as §2

SMILES	inhibition in vivo at 20 mg/kg [1] [%]	inhibition in vivo at 20 mg/kg [2] [%]	inhibition in vivo at 20 mg/kg [3] [%]	inhibition in vivo at 20 mg/kg [4] [%]	minimal effective dose [5] [mg/kg]	minimal effective dose [6] [mg/kg]
O=C(O)Cc1ccccc1Nc1c(Cl)cccc1Cl [DICLOFENAC SODIUM]	61.1	65.3	41	16.7		
O=C1NC(=O)C(c2ccccc2)(c2ccccc2)N1 [PHENYTOIN]					30	30
